# Reference: ChEMBL document CHEMBL2169796, “Antiproliferative and antimigratory actions of synthetic long chain n-3 monounsaturated fatty acids in breast cancer cells that overexpress cyclooxygenase-2” (J Med Chem, 2012)
# Active and inactive are the calls of the source. No cut-off for these calls is given here.
# Experiments:
# MDA-MB-468 [1] = experiment: Inhibition of cell invasion in human MDA-MB-468 cells overexpressing COX-2 at 20 uM after 20 hrs by matrigel droplet assay relative to untreated-control; format: functional
# In short: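 Cells (3.5 × 10^6/mL) mixed with Matrigel, 20 μL droplets set 5 min at 37 °C, then covered with endothelial growth medium-2 with 10% FBS containing fatty acid (10 or 20 μM) for 20 h at 37 °C, 5% CO2; cells migrating out of droplets counted by phase-contrast microscopy, vs DMSO control.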
# MDA-MB-468 [2] = experiment: Cytotoxicity against human MDA-MB-468 cells assessed as reduction in viable cells after 48 hrs by trypan blue exclusion assay; format: functional
# In short: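 COX-2-overexpressing MDA-MB-468 transfectants exposed to fatty acids at 20 and 50 μM for 48 h; viable cells counted by trypan blue exclusion, expressed as decrease from control.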
# MDA-MB-468 [3] = experiment: Antiproliferative activity against human MDA-MB-468 cells after 48 hrs by MTT assay; format: functional, cell-based; settings: MDA-MB-468, 48 h
# MDA-MB-468 [4] = experiment: Antiproliferative activity against human MDA-MB-468 cells after 24 hrs by MTT assay; format: functional, cell-based
# MDA-MB-468 [5] = experiment: Proapoptotic activity in human MDA-MB-468 cells assessed as activation of caspase-3 by luminometry; format: functional, cell-based
# [6] = biological target: T1, Prostaglandin G/H synthase 2 (Homo sapiens) (UniProt P35354); experiment: Inhibition of COX2 overexpressed in human MDA-MB-468 cells assessed as reduction in basal PGE2 level at 50 uM over 48 hrs by LC-MS-MS assay relative to control; format: cell-based
# T1 sequence (whole entry): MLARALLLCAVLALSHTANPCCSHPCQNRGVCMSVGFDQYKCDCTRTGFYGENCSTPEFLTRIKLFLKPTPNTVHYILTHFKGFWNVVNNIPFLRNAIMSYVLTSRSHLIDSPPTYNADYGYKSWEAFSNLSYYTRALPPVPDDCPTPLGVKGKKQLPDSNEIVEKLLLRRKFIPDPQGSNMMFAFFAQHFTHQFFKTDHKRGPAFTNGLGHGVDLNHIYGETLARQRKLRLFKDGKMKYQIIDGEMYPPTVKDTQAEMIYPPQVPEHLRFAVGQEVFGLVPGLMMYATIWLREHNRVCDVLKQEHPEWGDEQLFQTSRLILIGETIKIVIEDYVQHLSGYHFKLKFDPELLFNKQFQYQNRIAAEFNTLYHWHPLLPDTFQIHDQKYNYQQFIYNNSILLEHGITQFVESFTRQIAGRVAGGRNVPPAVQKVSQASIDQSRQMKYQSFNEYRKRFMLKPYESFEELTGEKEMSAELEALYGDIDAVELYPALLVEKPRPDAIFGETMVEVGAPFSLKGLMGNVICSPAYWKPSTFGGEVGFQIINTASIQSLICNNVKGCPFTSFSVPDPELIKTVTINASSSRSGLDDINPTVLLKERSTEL
# In short: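 Intact COX-2-overexpressing MDA-MB-468 cells given fatty acid (50 μM) for 48 h without added substrate; basal PGE2 in medium measured by LC-MS-MS, as % of control.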
# [7] = biological target: T1, Prostaglandin G/H synthase 2 (Homo sapiens); experiment: Inhibition of peroxidase activity of COX-2 overexpressed in human MDA-MB-468 cells at 50 uM by spectrophotometry; values are per cent of control
# [8] = biological target: T1, Prostaglandin G/H synthase 2 (Homo sapiens); experiment: Inhibition of COX-2 overexpressed in human MDA-MB-468 cell lysate assessed as reduction in arachidonic acid-induced PGE2 formation at 50 uM by LC-MS-MS assay; values are per cent of control
# [9] = biological target: T1, Prostaglandin G/H synthase 2 (Homo sapiens); experiment: Inhibition of COX2 overexpressed in human MDA-MB-468 cells assessed as reduction in arachidonic acid-induced PGE2 production at 50 uM over 48 hrs by LC-MS-MS assay relative to control; values are per cent of control
# [10] = biological target: T1, Prostaglandin G/H synthase 2 (Homo sapiens); experiment: Inhibition of COX2 overexpressed in human MDA-MB-468 cells assessed as reduction in basal PGE2 level at 50 uM over 48 hrs by LC-MS-MS assay relative to control; values are per cent of control
# MDA-MB-468 [11] = experiment: Inhibition of cell invasion in human MDA-MB-468 cells overexpressing COX-2 at 20 uM after 20 hrs by matrigel droplet assay relative to untreated-control; values are per cent of control; settings: MDA-MB-468, 20 h
# [12] = biological target: T1, Prostaglandin G/H synthase 2 (Homo sapiens); experiment: Inhibition of COX-2 overexpressed in human MDA-MB-468 cell lysate assessed as reduction in arachidonic acid-induced PGE2 formation at 50 uM by LC-MS-MS assay; format: cell-free
# In short: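 Lysate of confluent COX-2-overexpressing MDA-MB-468 cells incubated with heme (10 μM), arachidonic acid (20 μM) and analogue (50 μM) in Tris-HCl 100 mM pH 8.0; quenched with ice-cold acetonitrile plus PGE2-d4, SPE cleanup, PGE2 quantified by negative-ion ESI LC-MS-MS.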
# MDA-MB-468 [13] = experiment: Inhibition of cell invasion in human MDA-MB-468 cells overexpressing COX-2 at 10 uM after 20 hrs by matrigel droplet assay relative to untreated-control; values are per cent of control; settings: MDA-MB-468, 20 h
IC50 (MDA-MB-468 [3]) [µM],EC50 (MDA-MB-468 [5]) [µM],inhibition [6],residual activity [7] [%],residual activity [8] [%],residual activity [9] [%],residual activity [10] [%],inhibition [12],Compound,inhibition (MDA-MB-468 [1]),Activity (MDA-MB-468 [2]),Activity (MDA-MB-468 [4]),"level, % of control at 20 µM (MDA-MB-468 [11]) [%]","level, % of control at 10 µM (MDA-MB-468 [13]) [%]"
> 100,> 100,–,–,–,–,–,–,CC/C=C\C/C=C\C/C=C\C/C=C\C/C=C\CCCC(=O)O [ICOSAPENT],–,–,–,–,–
21,26,–,58,42,40,45,–,CC/C=C\CCCCCCCCCCCCCCCCCC(=O)O,–,inactive,Dose-dependent effect,48,48
> 100,54,inactive,–,–,–,–,–,CC/C=C\CCCCCCCCCCCCCC(=O)O,inactive,inactive,Dose-dependent effect,–,–

# The remaining lines, values behind:
Compound,IC50 (MDA-MB-468 [3]) [µM],EC50 (MDA-MB-468 [5]) [µM],inhibition [6],residual activity [7] [%],residual activity [8] [%],residual activity [9] [%],residual activity [10] [%],inhibition [12],inhibition (MDA-MB-468 [1]),Activity (MDA-MB-468 [2]),Activity (MDA-MB-468 [4]),"level, % of control at 20 µM (MDA-MB-468 [11]) [%]","level, % of control at 10 µM (MDA-MB-468 [13]) [%]"
CC/C=C\CCCCCCCCCCCCC(=O)O,> 100,69,inactive,–,–,–,–,–,inactive,inactive,Dose-dependent effect,–,–
CC/C=C\CCCCCCCCCCCCCCCCC(=O)O,9.3,12,–,54,42,40,49,–,–,inactive,Dose-dependent effect,59,–
CC/C=C\CCCCCCCCCCCCCCCC(=O)O,31,43,–,62,42,–,46,–,–,inactive,Dose-dependent effect,75,–
CC/C=C\CCCCCCCCCCCCCCC(=O)O,36,43,inactive,71,–,–,–,Active,inactive,20%,Dose-dependent effect,–,–
CC/C=C\CCCCCCCCCCCC(=O)O,> 100,> 100,inactive,–,–,–,–,–,inactive,25%,Dose-dependent effect,–,–
CCCCC/C=C\C/C=C\C/C=C\C/C=C\CCCC(=O)O [ARACHIDONIC ACID],> 100,> 100,–,–,–,–,–,–,–,–,–,–,–
